Hits are enriched below; roughly 4.3% of the tested compounds scored in any of these assays.
PREPL inh: human PREPL enzyme inhibition | inhibition, % at 5.96 µM | Q4J6C6 | actives 0.68% (n = 320,000) | recombinant PREPL, fluorescence polarization activity-based probe; in the data active = inhibition above about 43%;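 note: 0% = enzyme with DMSO and 100% = wells lacking enzyme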
Target sequence (Q4J6C6 whole entry, looked up): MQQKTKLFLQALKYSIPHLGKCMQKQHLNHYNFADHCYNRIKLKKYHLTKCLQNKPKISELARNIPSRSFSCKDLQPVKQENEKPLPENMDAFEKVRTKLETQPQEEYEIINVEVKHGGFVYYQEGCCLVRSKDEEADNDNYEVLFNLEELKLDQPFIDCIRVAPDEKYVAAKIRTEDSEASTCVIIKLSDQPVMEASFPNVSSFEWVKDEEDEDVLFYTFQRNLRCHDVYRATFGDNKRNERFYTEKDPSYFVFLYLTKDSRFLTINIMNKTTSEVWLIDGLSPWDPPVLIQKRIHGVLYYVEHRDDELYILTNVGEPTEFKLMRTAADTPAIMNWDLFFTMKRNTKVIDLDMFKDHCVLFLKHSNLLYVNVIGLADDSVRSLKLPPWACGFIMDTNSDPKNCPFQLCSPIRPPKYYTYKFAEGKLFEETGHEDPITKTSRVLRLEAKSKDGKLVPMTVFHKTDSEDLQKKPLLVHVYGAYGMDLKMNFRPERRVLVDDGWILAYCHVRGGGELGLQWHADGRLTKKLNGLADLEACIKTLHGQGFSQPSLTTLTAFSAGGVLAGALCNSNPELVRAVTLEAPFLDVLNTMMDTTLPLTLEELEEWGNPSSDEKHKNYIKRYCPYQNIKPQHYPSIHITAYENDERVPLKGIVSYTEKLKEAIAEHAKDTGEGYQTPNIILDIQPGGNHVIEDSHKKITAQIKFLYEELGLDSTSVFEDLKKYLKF
UBC9 SUMO inh: inhibitors of human SUMOylation (UBC9) | P63279 | HTRF SUMOylation assay, SAE1/SAE2 + UBC9, in vitro | inhibition, % at 35 µM | actives 0.36% (n = 290,000); in the data active = inhibition above about 50%, passing the limit was not always enough
RBBP9 inhibitor: human RBBP9 hydrolase inhibition; recombinant RBBP9, FP-Rh probe fluorescence polarization; actives 0.2% (n = 220,000); inhibition, % at 7.94 µM;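 active = inhibition above the campaign mean of all tested compounds plus 3 SD, cut at about 14% in these data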;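 note: plate controls were DMSO wells with RBBP9 for no effect and wells lacking RBBP9 protein for full effect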
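Controls: DMSO-treated enzyme wells and wells lacking RBBP9 | Material: RBBP9 protein | Technique: Fluorescence polarization | Replication: Single well per compound, no replicates | Buffer or medium: Tris-NaCl-Pluronic buffer, pH 8.0 | Timing: 30 min compound preincubation, 45 min probe labeling, 25 °C | Read-out basis: Percent inhibition from mP, scaled between DMSO and no-protein wells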
ALR inh: inhibitors of human sulfhydryl oxidase ALR. inhibition, % (concentration not given with the values). P55789. purified ALR, DTT oxidation, H2O2 HRP-luminol luminescence. actives 3.8% (n = 290,000);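 active = mean replicate inhibition above about 79%, with every replicate also reaching it, limit read from the data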
Rin1-Abl PPI inh: blocks binding of human Rin1 to Abl; P00519+Q13671; inhibition, % at 7.35 µM; TR-FRET Rin1/Abl binding, biochemical; actives 0.4% (n = 360,000); in the data active = inhibition above about 5%, passing the limit was not always enough
UBC13 polyUb: inhibitors of human UBC13 polyubiquitin chain formation | TR-FRET | inhibition, % at 20 µM | actives 0.47% (n = 330,000) | AID 485273; in the data active = inhibition above about 45%, passing the limit was not always enough
The depositor's hits bear a star; u = inconclusive; x = not tested or not shown.

SMILES | PREPL inh | UBC9 SUMO inh | RBBP9 inhibitor | ALR inh | Rin1-Abl PPI inh | UBC13 polyUb
CCOC(=O)c1c(NC(=O)CSc2nnc(CNc3ccc(Cl)cc3)o2)sc(C)c1C | 3.4 | -10.0 | 5.1 | 84.1* | -0.5 | 1.2
CCCN(C(=O)c1cccc(-n2cccc2)c1)c1c(N)n(Cc2ccccc2)c(=O)[nH]c1=O | 11.6 | x | x | -13.3 | -1.1 | 1.3
Cc1cccc(/C=N/c2sc3c(c2C(=O)OC(C)(C)C)CCN(C)C3)c1O | 3.6 | -2.7 | -2.9 | 21.3 | -0.5 | 28.5
CCCN1C(=O)/C(=C/c2ccc(OCc3ccc(C(=O)O)cc3)c(OC)c2)NC1=S | 1.8 | x | x | 91.6* | -0.8 | -26.6
Cc1csc(NC(=O)c2ccccc2O)n1 | -6.4 | 10.7 | -7.1 | -44.6 | -1.7 | 2.2
CC1(C(=O)NS(=O)(=O)c2ccc(Cl)cc2)CCN1C(=O)Cc1ccccc1Cl (stereo unspecified) | x | x | x | x | 0.3 | x
C=CCC[C@@H](Cc1ccc(F)cc1)C(=O)OCCNC(=O)[C@H](CC=C)CC(=O)NCCO | 12.9 | x | x | -0.2 | 1.3 | -2.5
CC/C(=N\NC(=O)c1nnn(-c2nonc2N)c1-c1cccc(OC)c1)c1ccc(C)cc1 | 0.9 | -18.1 | x | -15.8 | 4.4 | -1.3
CC(C)(C)c1ccc(CC(=O)N2CCC2(C)C(=O)Nc2cnc3ccccc3c2)cc1 (stereo unspecified) | x | x | x | x | -2.4 | x
COCCCNC(=O)CS(=O)Cc1nc(-c2ccccc2C)oc1C (stereo unspecified) | -2.5 | 2.9 | -2.2 | 99.2* | 0.2 | -6.0
O=c1[nH]c(/C=C\c2ccc(O)c(Cl)c2)nc(O)c1[N+](=O)[O-] | 7.3 | -4.7 | x | 28.4 | 1.2 | -34.8
C/C(=N\Nc1nc(C)cc(-c2ccccc2)n1)c1ccc(O)cc1 | 20.7 | -1.5 | x | 96.1* | -1.8 | 2.5
O=C(Cn1ccnc1)c1ccc(O)c(O)c1 | -0.1 | x | x | 90.2* | 7.2 | 6.3
Cc1c(C)c(C)c(C(=O)c2ccc(NC(=O)c3ccccc3C(=O)O)cc2)c(C)c1C | -3.7 | 2.4 | x | 96.4* | -1.2 | 7.9
CCc1[nH]nc(C(=O)N2CCCC(Nc3ccc(C(C)C)cc3)C2)c1C (stereo unspecified) | 8.4 | -5.6 | x | 95.0* | 1.4 | -0.5
CC(=O)c1ccc(OCCOc2ccc([N+](=O)[O-])cc2)cc1 | 4.9 | -3.6 | x | 2.6 | -2.2 | -2.2
CCOc1ccccc1NC(=O)CSc1nnc(-c2ccccn2)n1Cc1ccco1 | -9.6 | 9.8 | -10.7 | 19.4 | -1.6 | 11.9
C/C(CC(=O)Nc1ccc(N(C)C)cc1)=N\NC(=O)c1ccc([N+](=O)[O-])cc1Cl | 22.7 | -3.5 | -2.0 | 99.6* | -3.5 | -17.3
Cc1nc(-c2ccccc2)sc1-c1n[nH]c(=S)n1C | 6.8 | 6.7 | -3.0 | 92.0* | -1.0 | -0.2
COc1ccc(/C=C2\SC(=S)N(NS(=O)(=O)c3ccc(C)cc3)C2=O)c(OC)c1 | 3.4 | 9.1 | x | 24.2 | 0.8 | -23.6
Cc1oc2c(c(C)cc3oc(=O)c(CC(=O)N[C@@H](C)C(=O)O)c(C)c32)c1C | -3.6 | 50.6* | x | x | -2.4 | 5.5
Nn1cnnc1SCC(=O)N1CCc2ccccc2C1 | 15.4 | x | x | x | 0.3 | -1.8
N#Cc1c(-c2ccccc2)nc(SCC(=O)NC2CCCCC2)[nH]c1=O | 1.8 | 12.6 | 4.8 | 55.2 | -2.2 | 14.7
C[C@H](CO)N1C[C@H](C)[C@@H](CN(C)S(=O)(=O)c2ccc3c(c2)OCCCO3)OCc2cn(nn2)CCCC1=O | x | x | x | x | 0.8 | x
Oc1ccc(N2CCN(Cc3ccc(OCCCN4CCCCC4)cc3)CC2)cc1 | 25.7 | 15.9 | 2.7 | 99.2* | 3.1 | 12.7
SMILES | PREPL inh | UBC9 SUMO inh | RBBP9 inhibitor | ALR inh | Rin1-Abl PPI inh | UBC13 polyUb
Cc1ccccc1/C=N/Nc1nc2ccccc2[nH]1 | 40.8 | -11.2 | -2.8 | 72.9 | 1.7 | 1.6
CN1CCN(C2CC(=O)N(CCc3ccccc3)C2=O)CC1 (stereo unspecified) | -2.0 | 18.4 | 6.0 | -1.1 | 2.8 | 1.3
Cc1cc(C)c(C)c(S(=O)(=O)N2CCC(C(=O)NCCCN3CCCC3=O)CC2)c1C | 8.5 | x | x | 1.8 | -0.3 | -14.7
O=C(NNS(=O)(=O)c1ccc([N+](=O)[O-])cc1)c1ccc([N+](=O)[O-])cc1 | 4.2 | 12.7 | x | -3.6 | 1.8 | 6.0
O=C(CSc1nnc(CNC(=O)c2ccccc2)o1)Nc1ccc2c(c1)OCO2 | -0.8 | 12.6 | x | 13.9 | 3.6 | 0.2
Cc1ccc(S(=O)(=O)Nc2ccccn2)cc1[N+](=O)[O-] | -4.5 | 12.3 | -2.9 | -4.6 | 2.2 | 2.3
CCC(CO)Oc1cc(NCc2ccccc2F)c2ncn(C(C)C)c2c1 (stereo unspecified) | 35.0 | x | x | u | -1.2 | -4.7
COc1cc(NC(=O)CN2c3ccccc3CC2C)cc(OC)c1OC (stereo unspecified) | 3.4 | -2.2 | 6.0 | 97.3* | 1.8 | 1.0
NC(=O)C1CCN(C(=O)CCSCc2ccccc2)CC1 | 1.9 | 17.6 | x | -17.8 | -1.4 | -34.3
CC(C)C(=O)N1CCCC1(C)C(=O)N(C)Cc1cccc2ccccc12 (stereo unspecified) | x | x | x | x | -1.3 | x
CCOC(=O)c1cc2c(=O)n3cccc(C)c3nc2n(Cc2ccco2)c1=NC(=O)c1ccccc1 | -9.9 | 28.1 | -9.5 | 89.4* | -2.6 | -2.3
O=C(Oc1ccc[nH]c1=O)c1ccccc1 | x | x | x | x | -1.5 | x
CCO[C@@H]1OC(C(=O)N2CCOCC2)=C[C@H](c2ccc(C(F)(F)F)cc2)[C@H]1CCCO | 2.4 | -4.8 | -2.0 | x | 2.5 | 2.9
NC(=O)c1ccc(NC(=O)CSc2nnc(-c3cccnc3)n2Cc2ccco2)cc1 | -0.1 | 3.9 | x | 97.0* | 1.4 | 7.9
S=C(NCCN1CCOCC1)Nc1ccc(Br)cc1 | -2.0 | 1.8 | -3.8 | u | 4.1 | -0.2
COc1cccc(-c2nc(CS(=O)CC(=O)O)c(C)o2)c1 (stereo unspecified) | -3.2 | -0.3 | -5.2 | 99.0* | 2.2 | 5.0
Cc1cc(Cl)ccc1OCC(=O)OCC(=O)c1c(N)n(C)c(=O)n(C)c1=O | 20.9 | x | x | 0.9 | 0.3 | 8.1
O=C(CSc1nnc(CNC(=O)c2c(F)cccc2Cl)o1)Nc1ccc2c(c1)OCCO2 | -1.0 | 13.4 | -0.1 | 98.8* | -1.3 | -2.7
NNC(=O)c1ccc(CSc2nc3ccccc3s2)cc1 | -13.1 | 0.2 | -28.6 | -15.6 | -0.3 | 4.0
O=C(CCN1CCc2ccccc2C1)c1ccc2c(c1)OCCO2 | 8.1 | 16.2 | 1.5 | 97.8* | 3.8 | 0.5
Cc1ccc(F)cc1NC(=O)CSCc1nc2sc(C)c(C)c2c(=O)[nH]1 | 10.3 | x | x | 97.2* | 0.5 | 3.0
CC(C)c1ccc(S(=O)(=O)/N=C2/C=C(Sc3ncn[nH]3)C(=O)c3ccccc32)cc1 | 18.3 | 90.0* | 6.2 | -63.6 | 7.7* | x
S=C1NCCOCCOCCNC(=S)N2CCOCCOCCN1CCOCCOCC2 | -1.8 | 1.4 | -10.2 | -2.0 | 2.8 | 0.9

Bioassay records deposited in PubChem BioAssay by several laboratories.
